Substitutions are numbered along the chain they refer to.
Legend:
[1] = biological target: T1, Free fatty acid receptor 4 (Rattus norvegicus) (UniProt Q2AC31); test: Agonist activity at rat FFA4 receptor relative to control
T1 sequence (whole entry): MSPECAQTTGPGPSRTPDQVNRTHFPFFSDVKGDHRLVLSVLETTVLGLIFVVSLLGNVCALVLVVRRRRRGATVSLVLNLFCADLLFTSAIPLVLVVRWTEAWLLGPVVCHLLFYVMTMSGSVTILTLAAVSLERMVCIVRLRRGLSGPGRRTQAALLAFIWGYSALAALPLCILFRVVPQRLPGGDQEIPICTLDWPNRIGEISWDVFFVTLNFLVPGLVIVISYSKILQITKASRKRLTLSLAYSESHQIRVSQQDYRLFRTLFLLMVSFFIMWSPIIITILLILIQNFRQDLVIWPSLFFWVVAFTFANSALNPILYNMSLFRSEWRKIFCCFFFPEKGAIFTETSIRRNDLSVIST

[2] = Clearance in C57BL/6J mouse at 4.2 mg/kg, iv; format: ADME, organism-based; conditions: in vivo
How it was run: (§1)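 C57BL/6J mice (n = 2) dosed intravenously at 3 or 4.2 mg/kg. Clearance (mL/min/kg) and AUC (hr*ng/mL) derived from plasma concentrations.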

[3] = biological target: T2, Free fatty acid receptor 4 (Homo sapiens) (UniProt Q5NUL3); test: Agonist activity at human FFA4 receptor expressed in human U2OS cells co-expressing Galpha16 assessed as calcium mobilization by Fluo-4 dye based FLIPR assay relative to GSK137647A; format: functional, cell-based
T2 sequence (whole entry): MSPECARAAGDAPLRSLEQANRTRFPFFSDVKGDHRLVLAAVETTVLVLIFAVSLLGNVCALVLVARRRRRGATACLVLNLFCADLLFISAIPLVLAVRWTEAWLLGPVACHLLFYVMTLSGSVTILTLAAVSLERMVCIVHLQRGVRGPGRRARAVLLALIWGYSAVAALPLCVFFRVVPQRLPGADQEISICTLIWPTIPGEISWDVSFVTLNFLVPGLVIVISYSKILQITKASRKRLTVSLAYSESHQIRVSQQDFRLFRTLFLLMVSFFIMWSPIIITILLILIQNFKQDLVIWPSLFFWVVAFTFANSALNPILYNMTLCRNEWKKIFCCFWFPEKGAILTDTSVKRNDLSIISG
How it was run: (§2)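 U2OS cells transiently expressing human FFA1 or FFA4. Agonism measured from a ten-point dose-response curve with FLIPR readout, giving EC50 (nM) and efficacy (% max response). Values are means of three experiments.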

[4] = Protein binding in human plasma; format: ADME, cell-free; conditions: read-out: PPB
[5] = biological target: T3, Free fatty acid receptor 3 (Homo sapiens, UniProt O14843); test: Agonist activity at human FFA3 receptor by FLIPR assay
T3 sequence (O14843 whole entry): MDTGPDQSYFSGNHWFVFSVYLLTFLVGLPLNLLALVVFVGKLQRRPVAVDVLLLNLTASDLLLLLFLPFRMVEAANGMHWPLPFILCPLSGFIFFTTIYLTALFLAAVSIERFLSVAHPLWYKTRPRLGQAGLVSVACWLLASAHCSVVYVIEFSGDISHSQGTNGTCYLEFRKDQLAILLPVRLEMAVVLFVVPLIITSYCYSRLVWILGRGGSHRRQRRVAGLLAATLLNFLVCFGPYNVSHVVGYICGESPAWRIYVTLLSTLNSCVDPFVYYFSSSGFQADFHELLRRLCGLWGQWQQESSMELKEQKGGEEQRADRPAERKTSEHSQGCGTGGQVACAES
How it was run: (§3)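 Human FFA2 or FFA3 agonism tested in FLIPR-based full-curve functional assays. EC50 (nM) and max response (%) reported.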

[6] = biological target: T4, Free fatty acid receptor 2 (Homo sapiens) (UniProt O15552); test: Agonist activity at human FFA2 receptor by FLIPR assay relative to control; how it was run: as §3
T4 sequence (whole entry): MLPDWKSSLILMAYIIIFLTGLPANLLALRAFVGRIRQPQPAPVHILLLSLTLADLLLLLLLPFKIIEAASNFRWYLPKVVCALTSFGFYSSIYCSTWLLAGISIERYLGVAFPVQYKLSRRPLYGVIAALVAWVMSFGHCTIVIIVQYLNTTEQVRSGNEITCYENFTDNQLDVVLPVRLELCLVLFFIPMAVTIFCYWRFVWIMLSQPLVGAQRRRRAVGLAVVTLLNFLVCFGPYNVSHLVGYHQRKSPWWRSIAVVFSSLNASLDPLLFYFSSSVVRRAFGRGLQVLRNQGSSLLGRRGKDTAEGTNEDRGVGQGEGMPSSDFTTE

[7] = AUC in C57BL/6J mouse at 4.2 mg/kg, iv; format: ADME, organism-based; conditions: in vivo; how it was run: as §1
[8] = Half life in C57BL/6J mouse at 10 mg/kg, po; format: ADME, organism-based; conditions: in vivo
[9] = biological target: T5, Free fatty acid receptor 1 (Homo sapiens, UniProt O14842); test: Agonist activity at human FFA1 receptor expressed in human U2OS cells co-expressing Galpha16 assessed as calcium mobilization by Fluo-4 dye based FLIPR assay; format: functional, cell-based; conditions: read-out: EC50; how it was run: as §2
Mus musculus [10] = test: Antidiabetic activity in db/db mouse assessed as plasma glucose level at 100 mg/kg, po bid after 2 weeks (reference value: 276 mg/dl); format: functional
How it was run: (§4)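 Fed db/db mice given vehicle or 100 mg/kg orally twice daily for 2 weeks. Blood glucose measured before treatment and after 1 and 2 weeks; HbA1c measured before and after 2 weeks.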

Rattus norvegicus [11] = test: Antidiabetic activity in ZDF rat assessed as plasma glucose level at 10 mg/kg bid for 14 days (reference value: 192 mg/dl); format: functional
[12] = biological target: T6, Free fatty acid receptor 4 (Mus musculus, UniProt Q7TMA4); test: Agonist activity at mouse FFA4 receptor
T6 sequence (Q7TMA4 whole entry): T1 sequence (whole entry) with R15H, P17L, L42V, V66A, V75A, S328N, E348D, I351V, T361S

Rattus norvegicus [13] = species on record: Rattus norvegicus; test: Selectivity ratio of EC50 for rat FFA1 receptor to EC50 for rat FFA4 receptor
[14] = biological target: Free fatty acid receptor 1 (Mus musculus, UniProt Q76JU9); test: Agonist activity at mouse FFA1 receptor
[15] = biological target: T5, Free fatty acid receptor 1; test: Agonist activity at human FFA1 receptor expressed in human U2OS cells co-expressing Galpha16 assessed as calcium mobilization by Fluo-4 dye based FLIPR assay relative to GSK137647A; format: functional, cell-based; how it was run: as §2
[16] = Cmax in C57BL/6J mouse at 10 mg/kg, po; format: ADME, organism-based; parameters: dose 10 mg/kg, route oral; conditions: in vivo
How it was run: (§5)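 C57BL/6J mice (n = 2), single oral dose of 10 mg/kg given as a suspension in 0.5% HMPC: 0.1% Tween. Plasma Cmax and AUC (hr*ng/mL) measured; %F calculated against the IV leg.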

[17] = biological target: T7, Free fatty acid receptor 4 (Rattus norvegicus, UniProt Q2AC31); test: Agonist activity at rat FFA4 receptor
T7 sequence (Q2AC31 whole entry): T1 sequence (whole entry)

[18] = AUC in C57BL/6J mouse at 10 mg/kg, po; format: ADME, organism-based; conditions: in vivo; how it was run: as §5
[19] = Oral bioavailability in C57BL/6J mouse at 10 mg/kg; format: ADME, organism-based; conditions: in vivo; how it was run: as §5
Rattus norvegicus [20] = test: Antidiabetic activity in ZDF rat assessed as plasma glucose level at 100 mg/kg bid for 14 days (reference value: 192 mg/dl); format: functional
[21] = biological target: Free fatty acid receptor 1 (Mus musculus) (UniProt Q76JU9); test: Agonist activity at mouse FFA1 receptor relative to control
Homo sapiens = species on record: Homo sapiens; test: Selectivity ratio of EC50 for human FFA1 receptor expressed in human U2OS cells co-expressing Galpha16 to EC50 for human FFA4 receptor expressed in human U2OS cells co-expressing Galpha16; format: cell-based
Mus musculus [22] = species on record: Mus musculus; test: Selectivity ratio of EC50 for mouse FFA1 receptor to EC50 for mouse FFA4 receptor
[23] = biological target: T8, Free fatty acid receptor 2 (Homo sapiens, UniProt O15552); test: Agonist activity at human FFA2 receptor by FLIPR assay; how it was run: as §3
T8 sequence (O15552 whole entry): T4 sequence (whole entry)

[24] = biological target: Free fatty acid receptor 1 (Rattus norvegicus, UniProt Q8K3T4); test: Agonist activity at rat FFA1 receptor
[25] = biological target: T9, Free fatty acid receptor 4 (Homo sapiens, UniProt Q5NUL3); test: Agonist activity at human FFA4 receptor expressed in human U2OS cells co-expressing Galpha16 assessed as calcium mobilization by Fluo-4 dye based FLIPR assay; format: functional, cell-based; how it was run: as §2
T9 sequence (Q5NUL3 whole entry): T2 sequence (whole entry)

Mus musculus [26] = test: Antidiabetic activity in db/db mouse assessed as reduction in HbA1c level at 100 mg/kg, po bid after 2 weeks relative to control; format: functional; parameters: scale not given: the % may be the effect or the level left; how it was run: as §4
[27] = biological target: T10, Free fatty acid receptor 4 (Mus musculus) (UniProt Q7TMA4); test: Agonist activity at mouse FFA4 receptor relative to control
T10 sequence (whole entry): T1 sequence (whole entry) with R15H, P17L, L42V, V66A, V75A, S328N, E348D, I351V, T361S

T5 sequence (O14842 whole entry): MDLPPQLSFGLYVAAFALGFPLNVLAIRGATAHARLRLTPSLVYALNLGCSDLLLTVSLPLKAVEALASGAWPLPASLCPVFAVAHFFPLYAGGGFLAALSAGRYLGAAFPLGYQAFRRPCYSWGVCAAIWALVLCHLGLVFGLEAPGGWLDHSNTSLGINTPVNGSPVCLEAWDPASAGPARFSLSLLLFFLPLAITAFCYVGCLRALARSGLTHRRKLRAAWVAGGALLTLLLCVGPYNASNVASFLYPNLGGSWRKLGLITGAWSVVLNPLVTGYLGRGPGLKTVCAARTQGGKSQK
Chain of Free fatty acid receptor 1 (Rattus norvegicus, UniProt Q8K3T4) (Q8K3T4 whole entry): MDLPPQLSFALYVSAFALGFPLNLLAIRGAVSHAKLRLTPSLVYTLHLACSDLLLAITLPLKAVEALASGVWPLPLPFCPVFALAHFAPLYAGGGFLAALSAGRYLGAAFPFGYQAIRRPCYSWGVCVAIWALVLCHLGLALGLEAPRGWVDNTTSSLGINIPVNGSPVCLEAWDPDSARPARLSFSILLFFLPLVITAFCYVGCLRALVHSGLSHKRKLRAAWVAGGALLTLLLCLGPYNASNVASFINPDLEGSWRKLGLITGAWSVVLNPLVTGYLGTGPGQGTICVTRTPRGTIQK
Chain of Free fatty acid receptor 1 (Mus musculus) (Q76JU9 whole entry): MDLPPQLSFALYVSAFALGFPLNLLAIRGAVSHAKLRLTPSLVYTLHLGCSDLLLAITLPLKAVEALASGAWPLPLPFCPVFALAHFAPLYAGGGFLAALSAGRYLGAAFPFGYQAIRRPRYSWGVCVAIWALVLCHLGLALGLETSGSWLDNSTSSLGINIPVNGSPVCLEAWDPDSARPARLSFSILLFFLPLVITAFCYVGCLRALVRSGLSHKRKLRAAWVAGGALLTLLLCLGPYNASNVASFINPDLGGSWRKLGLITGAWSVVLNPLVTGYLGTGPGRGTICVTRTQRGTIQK
Chain of Free fatty acid receptor 1 (Mus musculus, UniProt Q76JU9) (Q76JU9 whole entry): as above

Work on `COc1ccc(C(F)(F)F)cc1COc1ccc(CCC(=O)O)cc1C` yielded a %max [1] of 110%, a clearance [2] of 20 mL/min/kg and a %max [3] of 124%. For the same molecule, the fraction unbound [4] was 0.001, the EC50 [5] was greater than 50 µM and the %max [6] was 59%. It also gave an AUC [7] of 3620 ng·h/mL, a half-life [8] of 1.7 h and an EC50 [9] of 11.8 µM. The Activity (Mus musculus [10]) was 106 mg/dL, the Activity (Rattus norvegicus [11]) was 151 mg/dL and the EC50 [12] was 0.07 µM. For the same molecule, the Ratio EC50 (Rattus norvegicus [13]) was greater than 85, the EC50 [14] was 6.21 µM and the %max [15] was 105%. The Cmax [16] was 6780 ng/mL, the EC50 [17] was 0.23 µM and the AUC [18] was 9440 ng·h/mL. For the same molecule, the bioavailability [19] was 110%, the Activity (Rattus norvegicus [20]) was 139 mg/dL and the %max [21] was 83%. It also gave a Ratio EC50 (Homo sapiens) of 40, a Ratio EC50 (Mus musculus [22]) greater than 85 and an EC50 [23] of 25.3 µM. It also gave an EC50 [24] greater than 30 µM, an EC50 [25] of 0.299 µM and an Activity (Mus musculus [26]) of 1.6%. The %max [27] was 108%.

From ChEMBL document CHEMBL3994633, “Exploration of phenylpropanoic acids as agonists of the free fatty acid receptor 4 (FFA4): Identification of an orally efficacious FFA4 agonist” (Bioorg Med Chem Lett, 2017)
